From paper PMC3838623 (Journal of Pharmaceutical Sciences, 2013)
Where two headings read alike, the source gives them in different places.

Columns and labels:
plasma proteins [1] = conditions: cited from earlier work
[2] = test system: plasma proteins (human plasma); experiment: Reiterated stepwise equilibrium dialysis, plasma protein binding; assay type: in vitro ADME; conditions: two-sided ANOVA
Procedure, shortened: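 Human plasma spiked with test compound (final 10^6, 10^4 or 10^2 pM) was placed in a 1.0 mL dialysis sac inside a buffer chamber pre-coated with compound-containing buffer. Compound was present in both chambers at inner–outer ratios of 100:1 or 50:1. Dialysis ran 4–5 h at 37 ± 2°C with slow rotation, in triplicate, with radioactivity counting. % bound relative to pre-incubation; mean (SD) analysed by two-sided ANOVA for gender and concentration.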

[3] = cited from earlier work
plasma proteins [4] = conditions: liraglutide concentration 10^2 pM, cited from earlier work

exenatide: GLP-1 receptor agonist with shorter duration of action, twice-daily administration
plasma protein binding (plasma proteins [1]): does not demonstrate significant levels of plasma protein binding

liraglutide
estimated difference in protein binding, 10^2 pM compared with 10^4 pM ([2]; p = 0.581): 0.05% | estimated difference in protein-bound liraglutide, females vs. males ([2]; p = 0.593): −0.18% | plasma half-life [3]: approximately 13 h | liraglutide pharmacokinetics in renal impairment ([3]; subjects with mild-to-severe renal impairment versus healthy subjects): not altered | mean (SD) unbound percentage (plasma proteins [4]; healthy subjects): 0.53% (0.46) | mean (SD) unbound percentage (plasma proteins [4]; subjects with mild hepatic impairment): 0.59% (0.61)
